In the library only some 3.5% were active in any assay of this set; here they are far more common.
Thrombin inh: thrombin (human) inhibition | AID 1046 | inhibition, % at 5 µM | 220,000 compounds, 0.26% hits | P00734 | alpha-thrombin, Boc-VPR-AMC fluorogenic substrate cleavage;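 active = inhibition at or above 40%; inactive = inhibition below 40%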;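 also: 0% = enzyme with no compound and 100% = wells without enzyme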
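Test system: human alpha-thrombin protein / Dosing: one concentration per compound, 5 µM, with 0.2% DMSO / Medium: pH 7.5 Tris-saline with Tween 20 / Benchmarks: no-compound enzyme wells and no-enzyme blanks / Read-out basis: percent inhibition of thrombin substrate cleavage / Timing: reaction at room temperature / Measured by: fluorescence, ex 355 nm, em 460 nm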
STAT3 act: increases IL-6 driven STAT3 reporter signal. activation (% of control), % at 5.6 µM. U3A cells, IL-6 STAT3-luciferase reporter, luminescence; 100% = signal with IL-6 EC80 alone. 190,000 compounds, 0.91% hits. AID 871;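 active = activation above the screen-wide mean of compound activation plus 3 SD, cut at about 130% in these data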;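 also: 0% = background luminescence of wells with medium and substrate only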
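Material: STAT3-luciferase reporter U3A cells. Controls: IL-6-treated wells, 100% activation. Read-out: % activation versus median of IL-6-stimulated wells. Probe or stimulus: IL-6 stimulus at 33 ng/mL final. Timing: compound 1 h, then IL-6 6 h at 37 °C. Signal: reporter luminescence signal.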
FXIa inh 1536: inhibitors of human coagulation factor XIa; purified FXIa, Boc-Glu-Ala-Arg-AMC fluorogenic substrate; inhibition, % at 5 µM; 220,000 compounds, 0.14% hits; AID 798;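 active = inhibition of at least 40%; inactive = inhibition below 40%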;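 also: fluorescence of freed AMC excited at 355 nm; 0% = enzyme without compound and 100% = no enzyme blank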
KLK5 inh: kallikrein 5 (human) inhibition | recombinant hK5, fluorogenic AMC substrate cleavage | inhibition, % at 5 µM | Q9Y337 | 210,000 compounds, 0.59% hits | AID 873;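 active = inhibition of 40% or more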;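 also: 0% = enzyme controls without compound and 100% = no-enzyme blanks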
AHR act: activators of human aryl hydrocarbon receptor; 320,000 compounds, 2.5% hits; AID 2796; AHR-responsive luciferase reporter cells, luminescence; activation, % at 5 µM; P35869; in the data active = activation above about 47%;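 also: 0% = vehicle wells and 100% = reference agonist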
FXIIa inh: blocks human coagulation factor XIIa protease activity | purified FXIIa, Boc-QGR-AMC fluorogenic substrate, 2 h | inhibition, % at 5 µM | 220,000 compounds, 0.3% hits | AID 800; in the data active = inhibition above about 40%;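 also: 0% = enzyme with no compound and 100% = blank without enzyme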
Target sequence (P00748 20-372 limits assumed): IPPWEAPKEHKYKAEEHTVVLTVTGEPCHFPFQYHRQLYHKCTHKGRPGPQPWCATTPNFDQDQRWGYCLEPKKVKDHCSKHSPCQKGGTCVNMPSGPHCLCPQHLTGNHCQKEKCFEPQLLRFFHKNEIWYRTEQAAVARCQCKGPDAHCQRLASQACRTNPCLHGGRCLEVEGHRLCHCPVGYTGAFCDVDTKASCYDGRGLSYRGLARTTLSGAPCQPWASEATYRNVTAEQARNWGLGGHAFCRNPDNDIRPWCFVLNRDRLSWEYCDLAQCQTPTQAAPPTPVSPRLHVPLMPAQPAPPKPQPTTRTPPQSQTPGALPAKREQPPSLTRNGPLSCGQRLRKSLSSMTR
Target sequence (P00748 373-615 limits assumed): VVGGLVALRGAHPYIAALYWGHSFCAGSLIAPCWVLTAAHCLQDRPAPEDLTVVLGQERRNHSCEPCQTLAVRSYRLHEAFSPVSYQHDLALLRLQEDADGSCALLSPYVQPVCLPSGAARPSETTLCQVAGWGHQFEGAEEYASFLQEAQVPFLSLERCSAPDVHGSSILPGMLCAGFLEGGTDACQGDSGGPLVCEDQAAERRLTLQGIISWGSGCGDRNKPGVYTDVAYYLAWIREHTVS
* marks the source's active call; other numbers are inactive results; . = no result given.

SMILES | Thrombin inh | STAT3 act | FXIa inh 1536 | KLK5 inh | AHR act | FXIIa inh
Oc1[nH]c2ccccc2c1N=Nc1ccccc1F | -0.8 | 154.2* | 0.8 | -14.9 | 53.6* | 13.7
CCCc1cc(=O)n2[nH]c(-c3ccc(Cl)cc3)cc2n1 | . | . | . | . | 32.8 | .
Cn1c(Oc2ccc(F)cc2F)c(C=O)c2ccccc21 | -7.6 | 95.6 | -3.7 | -4.4 | 10.6 | .
O=C(N/N=C/c1ccsc1)c1cc(-c2cccs2)nc2ccccc12 | -3.9 | 96.6 | -2.7 | -14.1 | 30.7 | -0.4
Cc1ccc(-n2nc(C)c(NC(=O)CCl)c2C)cc1C | -5.0 | 113.2 | -0.1 | -11.2 | 51.6* | 0.7
O=C1CC(c2ccccc2)CC(O)=C1C=Nc1ccc(Cl)cc1 (stereo unspecified) | -1.2 | 98.4 | -1.4 | -19.5 | 55.5* | 10.1
Cc1cccc(-n2c(C)cc(/C=C3\NC(=O)NC3=O)c2C)c1 | -5.9 | . | -1.4 | -2.4 | 81.5* | 6.2
COc1ccc(-c2cc3nc(C)cc(C)n3n2)cc1 | 0.5 | 155.9* | -1.0 | -0.3 | 40.3 | 7.6
O=C(O)C(CO)(c1ccccc1)c1ccccc1 | . | . | . | . | -1.9 | .
Cc1ccccc1NC(=O)c1ccc(F)c(S(=O)(=O)NCC2CCCO2)c1 (stereo unspecified) | . | . | . | . | 3.1 | .
CCCCC(=O)NC(=S)Nc1c(C)cc(Br)cc1C | -4.0 | 98.5 | -5.7 | -15.6 | -0.1 | 6.8
C/C(=N\NC(=O)c1ccc(NS(=O)(=O)c2cccs2)cc1)c1ccc(O)cc1O | -4.0 | . | 4.0 | -6.4 | 6.3 | 5.0
COc1ccc(C)cc1S(=O)(=O)N1CCCC(C(=O)N2CCOCC2)C1 (stereo unspecified) | . | . | . | . | -2.6 | .
O=C1CCC(=O)N1c1nc2n(n1)C(c1ccccc1)C=C(c1ccc(Br)cc1)N2 (stereo unspecified) | 11.3 | 72.2 | -5.9 | -16.1 | -0.4 | 14.8
CCCCN(CCCC)CCNC(=O)Cc1nc2c(c(=O)[nH]c(=O)n2C)n1C | 6.7 | 100.4 | 4.1 | 33.9 | . | 17.1
COC(=O)[C@@H](Cc1ccccc1)NC(=O)Cn1cnc2c(SC)nc(N)nc21 | . | . | . | . | 0.8 | .
Fc1ccc(-c2cnn3c(-c4cccs4)ccnc23)cc1 | 3.2 | 85.1 | -7.1 | -10.8 | . | 1.6
CCc1noc(C)c1C(=O)Nc1nc2c(F)cc(F)cc2s1 | . | . | . | . | 61.0* | .
C/C(=N/OC(=O)c1ccc(C(F)(F)F)cc1)c1oc(C)nc1C | -0.6 | . | 3.1 | -2.6 | 0.0 | 11.4
COc1ccc(OC)c(/C=N/NC(=O)Cc2nc3ccccc3[nH]2)c1 | 4.5 | 107.4 | 12.0 | -19.6 | 56.8* | 16.1
O=C(NC(=S)Nc1nc2ccc(F)cc2s1)c1ccco1 | -6.9 | 156.9* | -2.4 | -2.4 | 19.7 | 2.7
O=C(Nc1ccc([N+](=O)[O-])cc1)C(Cc1ccccc1)N1C(=O)c2cccc3cccc(c23)C1=O (stereo unspecified) | -8.3 | 135.1* | -3.3 | -1.6 | 34.2 | 5.0
N#Cc1nc(-c2ccccc2F)oc1NCc1ccccc1 | 14.0 | 102.7 | 15.9 | 41.9* | 19.0 | 14.6
COc1cccc(NC(=O)COC(=O)/C=C/c2c(C)nn(-c3ccccc3)c2C)c1 | . | . | . | . | 1.2 | .
COc1ccccc1C(O)Cc1nc2ccccc2n1C (stereo unspecified) | -5.0 | 87.6 | 7.1 | -0.4 | 1.8 | -4.3
SMILES | Thrombin inh | STAT3 act | FXIa inh 1536 | KLK5 inh | AHR act | FXIIa inh
COc1ccc(/C=C(\C#N)C(=O)NCC2CCCO2)cc1OC (stereo unspecified) | 2.6 | 98.9 | -3.1 | 1.0 | 0.8 | 15.9
COc1ccc(N2CC(C(=O)O)CC2=O)cc1 (stereo unspecified) | -9.0 | 97.4 | 5.8 | -10.0 | -0.2 | 10.5
O=C(O)c1cc2nccc(-c3ccc(F)cc3)n2n1 | 0.5 | 103.9 | -1.8 | 9.2 | -1.4 | 5.0
C=CCn1c(CCc2cc(C(C)(C)C)c(O)c(C(C)(C)C)c2)n[nH]c1=S | 0.8 | 103.5 | 3.3 | -0.6 | 0.1 | 13.9
COc1ccc(NC(=O)NCCCN2CCc3ccccc3C2)cc1 | 1.0 | 109.7 | 4.5 | -9.3 | 4.0 | 13.5
O=C(COC(=O)c1cc(=O)c2ccccc2o1)NC1CCCCC1 | 12.1 | 104.0 | 41.9* | 18.7 | -1.2 | 27.2
CCN(CC)c1ccc2cc(-c3nc4ccccc4n3C)c(=O)oc2c1 | 7.3 | 144.9* | -6.0 | -3.7 | 24.2 | 10.6
CCOC(=O)C1=C(COC(=O)Cc2ccccc2)NC(=O)NC1C (stereo unspecified) | . | . | . | . | 0.6 | .
CC(C)c1ccc(S(=O)(=O)/N=C2/C=CC(=O)c3ccccc32)cc1 | -1.1 | 135.1* | 3.2 | . | . | 11.8
Cc1ccsc1CNC1C2CC3CC(C2)CC1C3 (stereo unspecified) | -3.5 | 102.8 | -6.2 | -11.7 | -0.7 | 5.6
COc1ccc(CCN2C(=O)NC(NS(=O)(=O)c3ccccc3)(C(F)(F)F)C2=O)cc1OC (stereo unspecified) | . | . | . | . | -2.7 | .
Cc1ccc(NNC(=S)Nc2ccc(C(C)C)cc2)c(C)c1 | -6.4 | 99.7 | -2.6 | -17.4 | 65.5* | 5.6
COc1ccc(S(=O)(=O)N(C)C)cc1NC(=O)Cc1c[nH]c2ccccc12 | 8.1 | 133.3* | 28.8 | 19.3 | 10.4 | 25.4
O=C(OCc1nc2ccccc2s1)c1cccc(S(=O)(=O)N2CCOCC2)c1 | 1.9 | 139.0* | 16.9 | -17.9 | 11.1 | 27.9
O=C(Nc1ccc(Cl)cc1)N1CCCN(Cc2ccccc2F)C1 | -2.2 | 102.3 | -0.2 | -4.0 | 3.3 | 10.2
CCN(CC)C(=O)c1[nH]cnc1C(=O)Nc1cccc(C)c1 | . | . | . | . | 54.0* | .
CC(=O)Nc1nc(C)c(-c2csc(Nc3cccc(C(C)=O)c3)n2)s1 | . | . | . | . | 56.6* | .
COc1ccc(S(=O)(=O)N2CCN(C(=O)Nc3ccccc3OC)CC2)cc1 | . | . | . | . | -4.2 | .
COc1cc(CC(=O)OCC(=O)N(C)C2CCCCC2)cc(OC)c1OC | . | . | . | . | -0.2 | .
Nc1sc(-c2ccccc2)c(Cc2ccccc2)c1C(=O)O | -8.8 | 97.8 | -0.7 | -1.6 | 1.7 | 5.7
CCN(c1ccccc1)S(=O)(=O)c1ccc(OC)c(NC(=O)c2ccc(=O)[nH]c2)c1 | . | . | . | . | 2.8 | .
COc1ccccc1-c1nnc(SC)n1C | . | 94.9 | 4.1 | -0.8 | -1.7 | 9.1
CCOC(=O)[C@H]1[C@H]2COc3ccc(Br)cc3[C@@H]2N2C(=O)CN(Cc3ccco3)C(=O)[C@@]12C | . | . | . | . | -0.9 | .
COc1cccc(-c2nc(NC3CCCC3)c3ccccc3n2)c1O | . | . | . | . | 17.9 | .
CC(C)CC(=O)Nc1nnc(SCC(=O)Nc2nccs2)s1 | . | . | . | . | 0.0 | .
SMILES | Thrombin inh | STAT3 act | FXIa inh 1536 | KLK5 inh | AHR act | FXIIa inh
CC(=O)c1cc2c(cc1N/C(=N/S(=O)(=O)c1ccccc1)c1ccc(Cl)cc1)OCO2 | -6.8 | 105.6 | -0.9 | -8.2 | 94.1* | 1.2
COc1ccc(NC(NC(=O)c2cccnc2)C(Cl)(Cl)Cl)cc1 (stereo unspecified) | 12.5 | 99.2 | 29.5 | 13.7 | 9.6 | 54.7*
O=C(NCCN1CCOCC1)c1c[nH]c2ccc(S(=O)(=O)N3CCOCC3)cc2c1=O | -0.7 | 102.3 | 3.0 | -10.6 | 0.0 | 15.4
Oc1ccc2ccccc2c1C=NCc1ccccc1 | 3.3 | . | -0.6 | -3.2 | 55.6* | 9.8
CCC(Sc1nc2n[nH]c(C)c2c(=N)n1-c1ccc(C)c(Cl)c1)C(=O)N1CCOCC1 (stereo unspecified) | 1.5 | 96.3 | 6.5 | 16.9 | 5.5 | 13.9
CC(=O)C1=C(C)OC(N)=C(C#N)C1c1cc2cc(C)c(C)cc2nc1Cl (stereo unspecified) | -7.8 | 178.4* | 1.4 | -18.1 | 13.8 | -3.2
COc1ccc(/C=N/Nc2cc(C)nc3ccc(Br)cc23)cc1 | . | . | . | . | 70.7* | .
O=C(Cn1nnc(-c2ccccc2)n1)OCc1csc(-c2ccccc2)n1 | 20.9 | 97.4 | 11.6 | 21.6 | 0.1 | 48.6*

Compound activity from PubChem.
